# Columns and labels:
# Cutibacterium acnes [1] = test: Antibacterial activity against drug-resistant Propionibacterium acnes EG7NS after 72 hrs; format: functional
# Method in brief: (§1)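 MBC for P. acnes followed MIC assays by standard methodology. Samples were plated on Wilkins-Chalgren agar, incubated anaerobically in GENbox jars at 35 to 37°C, and examined for growth after 72 h.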
# Staphylococcus aureus [2] = test: Antibacterial activity against methicillin-resistant Staphylococcus aureus after 20 to 24 hrs by broth microdilution method
# [3] = system: Corynebacterium diphtheriae; test: Antibacterial activity against Corynebacterium diphtheriae after 48 hrs by broth microdilution method; format: functional
# Method in brief: (§2)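 Broth microdilution per CLSI in cation-adjusted Mueller-Hinton broth supplemented with 0.5% (vol/vol) Tween 80. Plates incubated at 35°C in ambient air for 44 to 48 h, then read visually. MICs in μg/ml; a geometric mean MIC was calculated across the corynebacterial strains.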
# Cutibacterium acnes [4] = test: Antibacterial activity against drug-resistant Propionibacterium acnes P429:1 (SC) after 48 hrs by broth microdilution method; format: functional
# Method in brief: (§3)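 Broth microdilution MIC in Wilkins-Chalgren broth without lysed horse blood, following CLSI anaerobe guidelines. Plates were held in anaerobic jars with atmosphere generators (O2 <0.1% by 2.5 h, CO2 >15% by 24 h) at 35 to 37°C for 48 h. Growth was read with an illuminated plate reader and magnifying mirror.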
# Cutibacterium acnes [5] = test: MBC/MIC ratio of Propionibacterium acnes SW3CD; format: functional
# Method in brief: (§4)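 MIC by CLSI broth microdilution in Wilkins-Chalgren broth in anaerobic jars (O2 <0.1%, CO2 >15%), read after 48 h at 35–37°C on an illuminated plate reader. For MBC, samples were plated onto Wilkins-Chalgren agar and incubated anaerobically for 72 h at 35–37°C before growth was scored.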
# Cutibacterium acnes [6] = test: Antibacterial activity against drug-resistant Propionibacterium acnes OK8/97 after 48 hrs by broth microdilution method; format: functional; method in brief: as §3
# Cutibacterium acnes [7] = test: Antibacterial activity against drug-resistant Propionibacterium acnes P95 after 72 hrs; format: functional; method in brief: as §1
# [8] = Antibacterial activity against Streptococcus dysgalactiae subsp. dysgalactiae after 48 hrs by broth microdilution method; format: functional
# Cutibacterium acnes [9] = test: Antibacterial activity against drug-resistant Propionibacterium acnes SW54EA after 48 hrs by broth microdilution method; format: functional; method in brief: as §3
# Cutibacterium acnes [10] = test: Antibacterial activity against drug-resistant Propionibacterium acnes GE4E after 72 hrs; format: functional; method in brief: as §1
# Cutibacterium acnes [11] = test: Antibacterial activity against drug-resistant Propionibacterium acnes EG7NS after 48 hrs by broth microdilution method; format: functional; method in brief: as §3
# Cutibacterium acnes [12] = test: Antibacterial activity against drug-resistant Propionibacterium acnes SW11 after 48 hrs by broth microdilution method; format: functional; method in brief: as §3
# [13] = system: Streptococcus equi subsp. zooepidemicus; test: Antibacterial activity against Streptococcus equi subsp. zooepidemicus after 48 hrs by broth microdilution method; format: functional
# Cutibacterium acnes [14] = test: Antibacterial activity against drug-resistant Propionibacterium acnes SW10 after 48 hrs by broth microdilution method; format: functional; method in brief: as §3
# Cutibacterium acnes [15] = test: Antibacterial activity against drug-resistant Propionibacterium acnes GE4E after 48 hrs by broth microdilution method; format: functional; method in brief: as §3
# Cutibacterium acnes [16] = test: Antibacterial activity against drug-resistant Propionibacterium acnes SW26 after 48 hrs by broth microdilution method; format: functional; method in brief: as §3
# Cutibacterium acnes [17] = test: Antibacterial activity against drug-resistant Propionibacterium acnes FG7E after 48 hrs by broth microdilution method; format: functional; method in brief: as §3
# Staphylococcus aureus [18] = test: Antibacterial activity against methicillin-susceptible Staphylococcus aureus after 48 hrs by broth microdilution method; format: functional
# Cutibacterium acnes [19] = test: Antibacterial activity against drug-resistant Propionibacterium acnes P429:1 (BC) after 48 hrs by broth microdilution method; format: functional; method in brief: as §3
# Cutibacterium acnes [20] = test: Antibacterial activity against drug-resistant Propionibacterium acnes EG3NS after 48 hrs by broth microdilution method; format: functional; method in brief: as §3
# Cutibacterium acnes [21] = test: Antibacterial activity against drug-resistant Propionibacterium acnes SW3CD after 72 hrs; format: functional; method in brief: as §1
# Cutibacterium acnes [22] = test: Antibacterial activity against drug-resistant Propionibacterium acnes P425:1 after 48 hrs by broth microdilution method; format: functional; method in brief: as §3
# Cutibacterium acnes [23] = test: Antibacterial activity against drug-resistant Propionibacterium acnes SP64E after 48 hrs by broth microdilution method; format: functional; method in brief: as §3
# Cutibacterium acnes [24] = test: MBC/MIC ratio of Propionibacterium acnes EG7NS; format: functional; method in brief: as §4
# [25] = system: Propionibacterium granulosum; test: Antibacterial activity against drug-resistant Propionibacterium granulosum QK6/92 after 48 hrs by broth microdilution method
# Cutibacterium acnes [26] = test: Antibacterial activity against drug-resistant Propionibacterium acnes P401:5 after 48 hrs by broth microdilution method; format: functional; method in brief: as §3
# [27] = system: Corynebacterium minutissimum; test: Antibacterial activity against Corynebacterium minutissimum after 48 hrs by broth microdilution method; format: functional; method in brief: as §2
# Cutibacterium acnes [28] = test: Antibacterial activity against drug-resistant Propionibacterium acnes GE46EB after 48 hrs by broth microdilution method; format: functional; method in brief: as §3
# Cutibacterium acnes [29] = test: Antibacterial activity against drug-resistant Propionibacterium acnes P:413 after 48 hrs by broth microdilution method; format: functional; method in brief: as §3
# [30] = system: Propionibacterium granulosum; test: Antibacterial activity against drug-resistant Propionibacterium granulosum NCTC-11865 after 48 hrs by broth microdilution method; format: functional; conditions: Cutibacterium granulosum, NCTC-11865, 48 h; method in brief: as §3
# Cutibacterium acnes [31] = test: Antibacterial activity against drug-resistant Propionibacterium acnes P322:2 after 48 hrs by broth microdilution method; format: functional; method in brief: as §3
# Cutibacterium acnes [32] = test: MBC/MIC ratio of Propionibacterium acnes SW101T; format: functional; method in brief: as §4
# Cutibacterium acnes [33] = test: Antibacterial activity against drug-resistant Propionibacterium acnes SW101T after 48 hrs by broth microdilution method; format: functional; method in brief: as §3
# [34] = system: Staphylococcus epidermidis; test: Antibacterial activity against Staphylococcus epidermidis after 48 hrs by broth microdilution method; format: functional
# Cutibacterium acnes [35] = test: Antibacterial activity against drug-resistant Propionibacterium acnes SW16 after 48 hrs by broth microdilution method; format: functional; method in brief: as §3
# Streptococcus pyogenes = test: Antibacterial activity against Streptococcus pyogenes after 20 to 24 hrs by broth microdilution method
# Cutibacterium acnes [36] = test: Antibacterial activity against drug-resistant Propionibacterium acnes SW17 after 48 hrs by broth microdilution method; format: functional; method in brief: as §3
# Cutibacterium acnes [37] = test: Antibacterial activity against drug-resistant Propionibacterium acnes SW101CDA after 48 hrs by broth microdilution method; format: functional; method in brief: as §3
# [38] = system: Corynebacterium amycolatum; test: Antibacterial activity against Corynebacterium amycolatum after 48 hrs by broth microdilution method; format: functional; method in brief: as §2
# Cutibacterium acnes [39] = test: Antibacterial activity against drug-resistant Propionibacterium acnes SW101T after 72 hrs; format: functional; method in brief: as §1
# Cutibacterium acnes [40] = test: Antibacterial activity against drug-resistant Propionibacterium acnes SW3CD after 48 hrs by broth microdilution method; format: functional; method in brief: as §3
# Cutibacterium acnes [41] = test: Antibacterial activity against drug-resistant Propionibacterium acnes P95 after 48 hrs by broth microdilution method; format: functional; method in brief: as §3
# Cutibacterium acnes [42] = test: Antibacterial activity against drug-resistant Propionibacterium acnes D-04/97 after 48 hrs by broth microdilution method; format: functional; method in brief: as §3
# Staphylococcus aureus [43] = test: Antibacterial activity against borderline oxacillin-resistant Staphylococcus aureus after 20 to 24 hrs by broth microdilution method
# Cutibacterium acnes [44] = test: MBC/MIC ratio of Propionibacterium acnes P95; format: functional; method in brief: as §4
# Cutibacterium acnes [45] = test: MBC/MIC ratio of Propionibacterium acnes GE4E; format: functional; method in brief: as §4
# Corynebacterium jeikeium = test: Antibacterial activity against Corynebacterium jeikeium after 48 hrs by broth microdilution method; format: functional; method in brief: as §2
# Cutibacterium acnes [46] = test: Antibacterial activity against drug-resistant Propionibacterium acnes EG13NS after 48 hrs by broth microdilution method; format: functional; method in brief: as §3
smiles,measurement,setting,value
CN(C)[C@@H]1C(O)=C(C(N)=O)C(=O)[C@@]2(O)C(O)=C3C(=O)c4c(O)cccc4[C@@](C)(O)[C@H]3C[C@@H]12 [TETRACYCLINE],MBC,Cutibacterium acnes [1],> 32 µg/mL
same,MIC,Staphylococcus aureus [2],3.17 µg/mL
same,MIC,[3],5.16 µg/mL
same,MIC,Cutibacterium acnes [4],≥ 32 µg/mL
same,Ratio,Cutibacterium acnes [5],>32
same,MIC,Cutibacterium acnes [6],0.5 µg/mL
same,MBC,Cutibacterium acnes [7],32 µg/mL
same,MIC,[8],4.58 µg/mL
same,MIC,Cutibacterium acnes [9],0.5 µg/mL
same,MBC,Cutibacterium acnes [10],> 32 µg/mL
same,MIC,Cutibacterium acnes [11],≤ 0.06 µg/mL
same,MIC,Cutibacterium acnes [12],2 µg/mL
same,MIC,[13],8 µg/mL
same,MIC,Cutibacterium acnes [14],0.5 µg/mL
same,MIC,Cutibacterium acnes [15],2 µg/mL
same,MIC,Cutibacterium acnes [16],0.5 µg/mL
same,MIC,Cutibacterium acnes [17],32 µg/mL
same,MIC,Staphylococcus aureus [18],3.17 µg/mL
same,MIC,Cutibacterium acnes [19],1 µg/mL
same,MIC,Cutibacterium acnes [20],0.5 µg/mL
same,MBC,Cutibacterium acnes [21],> 32 µg/mL
same,MIC,Cutibacterium acnes [22],16 µg/mL
same,MIC,Cutibacterium acnes [23],1 µg/mL
same,Ratio,Cutibacterium acnes [24],>=533
same,MIC,[25],1 µg/mL
same,MIC,Cutibacterium acnes [26],32 µg/mL
same,MIC,[27],5.16 µg/mL
same,MIC,Cutibacterium acnes [28],1 µg/mL
same,MIC,Cutibacterium acnes [29],16 µg/mL
same,MIC,[30],0.5 µg/mL
same,MIC,Cutibacterium acnes [31],32 µg/mL
same,Ratio,Cutibacterium acnes [32],>1
same,MIC,Cutibacterium acnes [33],32 µg/mL
same,MIC,[34],7.55 µg/mL
same,MIC,Cutibacterium acnes [35],0.25 µg/mL
same,MIC,Streptococcus pyogenes,3.25 µg/mL
same,MIC,Cutibacterium acnes [36],0.25 µg/mL
same,MIC,Cutibacterium acnes [37],≤ 0.06 µg/mL
same,MIC,[38],5.16 µg/mL
same,MBC,Cutibacterium acnes [39],> 32 µg/mL
same,MIC,Cutibacterium acnes [40],1 µg/mL
same,MIC,Cutibacterium acnes [41],0.5 µg/mL
same,MIC,Cutibacterium acnes [42],1 µg/mL
same,MIC,Staphylococcus aureus [43],3.17 µg/mL
same,Ratio,Cutibacterium acnes [44],>64
same,Ratio,Cutibacterium acnes [45],>16
same,MIC,Corynebacterium jeikeium,5.16 µg/mL
same,MIC,Cutibacterium acnes [46],1 µg/mL

# Source: ChEMBL document CHEMBL1143835, “Antipropionibacterial activity of BAL19403, a novel macrolide antibiotic” (2007)
